Sampled rows, rich in hits. Any-hit rate of the full collection: about 5.8%.
14-3-3 Bad inh – disrupts binding of bovine 14-3-3 zeta to phospho-Bad peptide; TR-FRET 14-3-3zeta/Dy647-pBad peptide displacement, 1 h; inhibition, % at 21.7 µM; actives 0.71% (n = 220,000); P63103;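 active means inhibition above about 70%, limit read from the data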
WT yeast gro inh – growth inhibition of WT yeast, mitochondrial fusion screen; mitochondrial fusion phenotypic screen, WT strain; inhibition, % at 10 µM; actives 2.1% (n = 190,000); in the data active means inhibition above about 58%; tested in S. cerevisiae
ROMK primary – human ROMK K+ channel modulation, primary screen; Tet-inducible ROMK, thallium flux fluorescence; actives lie on both sides; B-score at 10 µM; P48048; actives 2% (n = 130,000);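 active means signal ratio slope over the read window, or its plate-corrected B-score, at least 3 SD from the plate mean, either direction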;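 further: B-score of the F/F0 ratio slope over 7 to 12 s after thallium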
Target sequence (P48048 whole entry, looked up): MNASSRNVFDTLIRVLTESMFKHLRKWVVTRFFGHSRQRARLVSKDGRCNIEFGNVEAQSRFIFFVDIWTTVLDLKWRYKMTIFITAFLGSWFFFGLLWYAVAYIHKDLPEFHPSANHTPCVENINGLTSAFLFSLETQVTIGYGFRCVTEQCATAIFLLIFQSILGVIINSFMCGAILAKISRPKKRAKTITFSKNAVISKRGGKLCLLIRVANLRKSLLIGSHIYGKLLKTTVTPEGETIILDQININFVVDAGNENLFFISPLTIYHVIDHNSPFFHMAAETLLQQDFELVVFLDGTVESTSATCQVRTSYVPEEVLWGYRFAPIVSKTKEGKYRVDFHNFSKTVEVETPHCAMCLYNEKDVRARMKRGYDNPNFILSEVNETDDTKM
NCF1 inh – inhibitors of human p47phox binding. P14598. p47phox/p22phox peptide binding, fluorescence polarization, 2 h. inhibition, % at 24.7 µM. actives 0.53% (n = 220,000). AID 1274;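 active means inhibition above about 30%, limit read from the data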
KCC2 mod – modulates chloride dependent transport by human KCC2; B-score of Tl+ flux slope (higher = more flux/activation; lower = inhibition) at 10 µM; AID 1456; KCC2 cells, thallium flux FluoZin-2 fluorescence; actives 2.2% (n = 190,000);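 active means thallium flux slope and its plate-corrected score both differing from the plate sample mean at a set confidence after two filtering rounds, in either direction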;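 further: slope of fluorescence scaled to starting intensity during 10 to 20 s after thallium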
RBBP9 inh – inhibitors of human serine hydrolase RBBP9 | O75884 | recombinant RBBP9, FP-Rh probe fluorescence polarization | inhibition, % at 7.94 µM | actives 0.2% (n = 220,000);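 active means inhibition above the campaign mean of all tested compounds plus 3 SD, cut at about 14% in these data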
Target sequence (O75884 whole entry, looked up): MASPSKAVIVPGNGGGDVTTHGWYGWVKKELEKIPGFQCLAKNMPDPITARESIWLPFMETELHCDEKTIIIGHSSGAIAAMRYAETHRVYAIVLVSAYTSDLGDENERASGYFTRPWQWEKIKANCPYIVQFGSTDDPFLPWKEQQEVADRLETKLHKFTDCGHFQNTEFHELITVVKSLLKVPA
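Test system: recombinant human RBBP9; Timing: 30 min then 45 min, 25 °C; Detection: fluorescence polarization; Control set: RBBP9 with DMSO as uninhibited control, no-protein wells as full inhibition; Compound dosing: one concentration, 7.94 µM nominal, 0.794% DMSO; Probe or stimulus: FP-Rh activity-based probe, 375 nM before mixing.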
Of the large screens only hits and unclear results are named; the others gave an inactive call; [ ] = dose if it differs, or a comment.

COc1ccccc1N1CCN(C(C)C(=O)N2CC(C)OC(C)C2)CC1 (stereo unspecified)	none
COc1cccc(NC(=S)N/N=C2/CCCCc3ccccc32)c1	WT yeast gro inh 65, KCC2 mod 24 (no result: ROMK primary)
COc1ccc(C(=O)NNC(=O)CCn2nnc(-c3ccc(C)cc3)n2)cc1OC	none
COc1ccnc(Oc2ccccc2)c1C(N)=O	none (no result: ROMK primary)
O=c1cc(-c2ccccc2Cl)oc2c(NS(=O)(=O)c3cc(Cl)cc(Cl)c3O)ccc(O)c12	KCC2 mod 20
COc1ccccc1C1(CCNS(=O)(=O)c2ccc(C)cc2)CCOC(C(C)C)C1 (stereo unspecified)	WT yeast gro inh 59.1 (no result: ROMK primary)
COc1ccccc1C(=O)Nc1nnc(-c2ccc3c(c2)CCCC3)o1	WT yeast gro inh 60 (no result: ROMK primary)
Cc1ccc(-c2nc(CSc3nc4ccccc4c(=O)n3C)cs2)cc1	none (no result: ROMK primary)
O=C1c2ccccc2C(=O)c2c(NCCCN(CCO)CCO)cccc21	NCF1 inh 37.3
COc1cccc2sc(Nc3nc4ccc(NC(C)=O)cc4s3)nc12	14-3-3 Bad inh 80[fluorescence artefact?]
Fc1ccc(-c2nc3c(-c4ccccc4)cnn3cc2CCN2CCOCC2)cc1	none (no result: KCC2 mod)
CCC1(C)OC(=O)NN(c2ccc(C)cc2)C1(C)O (stereo unspecified)	none (no result: ROMK primary)
NNc1nc2ccc(Cl)cc2s1	none (no result: ROMK primary)
O=C(CCCCCN1C(=O)c2ccccc2C1=O)Nc1ccc(S(=O)(=O)N2CCCCC2)cc1	WT yeast gro inh 67.8
Cc1cc(C)nc(Sc2ncnc3sc4c(c23)CCC4)n1	KCC2 mod 7.6 (no result: ROMK primary)
CC(NC(=O)Nc1ccc(O)cc1)(C(F)(F)F)C(F)(F)F	none
O=C(N=Nc1c(O)n(Cc2ccccc2)c2ccccc12)c1ccc(O)cc1	none
CCOC(=O)c1c(C)[nH]c(C)c1C(=O)COC(=O)c1cc2ccccc2cc1O	WT yeast gro inh 74 (no result: ROMK primary)
CC(Sc1cccc[n+]1[O-])C(=O)Nc1ccc(Oc2ccccc2)cc1 (stereo unspecified)	none
CCN1CCN(CCOc2ccc(Br)cc2C)CC1	14-3-3 Bad inh 89
C=CCNC(=S)NNC(=O)COc1ccc2cc(Br)ccc2c1	WT yeast gro inh 59
CCc1cc(=S)n2c([nH]c3ccccc32)c1C#N	none
Cc1ccc(N2CC(C(=O)Nc3c(C)n(C)n(-c4ccccc4)c3=O)CC2=O)cc1 (stereo unspecified)	none
Cc1ccc(N(CC(N)=O)C2SC(=O)N(C)C2=O)cc1 (stereo unspecified)	14-3-3 Bad inh 80
CCN(C(=O)C(C)OC(=O)C1C(C(=O)OC)=C(C)NC(C)=C1C(=O)OC)c1ccccc1 (stereo unspecified)	none
CC1(C)CC(=O)c2sc(NS(C)(=O)=O)nc2C1	14-3-3 Bad inh 71.1
OCCNc1cc(Cl)ncn1	none (no result: WT yeast gro inh, ROMK primary)
COc1cccc(/C=c2/s/c(=C(\C#N)C(=O)N3CCOCC3)n(-c3ccccc3)c2=O)c1	14-3-3 Bad inh 76[fluorescence artefact?] (no result: ROMK primary, KCC2 mod)
c1ccc(NCc2ccccn2)cc1	none
O=S(=O)(Nc1ccc(O)c(Sc2nc3ccccc3s2)c1)c1cccc2ccccc12	WT yeast gro inh 69 (no result: ROMK primary)
O=C(Nc1ccc([N+](=O)[O-])cc1)Nc1nc(-c2ccc(Cl)s2)cs1	WT yeast gro inh 86.6 (no result: ROMK primary)
COCCn1c(SCC(=O)NCc2ccc3c(c2)OCO3)nc2ccccc2c1=O	none
COc1cc([N+](=O)[O-])ccc1-c1ccc(C(=O)Nc2ccc(NC(C)=O)cc2)o1	14-3-3 Bad inh 95[fluorescence artefact?] (no result: ROMK primary)
COC(=O)C1=C(C)NC(C)=C(C(=O)OC)C1c1ccccc1[N+](=O)[O-]	ROMK primary -2.53, KCC2 mod 17.1
O=c1[nH]c2ccccc2c(O)c1O	RBBP9 inh 16
O=C1/C(=C/Nc2ccc3c(c2)OCO3)CCc2ccccc21	WT yeast gro inh 62.5 (no result: ROMK primary)
Nc1nc(SCC(=O)N2CCc3ccccc32)[nH]c(=O)c1-c1ccccc1	none (no result: KCC2 mod)
COc1ccc(-c2nnc(NC(=O)c3ccc(S(=O)(=O)N4CCCc5ccccc54)cc3)o2)cc1	KCC2 mod 12 (no result: ROMK primary)
CC(NC(=O)Nc1nnc(C(F)(F)F)s1)(C(F)(F)F)C(F)(F)F	WT yeast gro inh 70, ROMK primary -3.5 (no result: KCC2 mod)
CCC(=O)N(C)CCc1cc2c(c(OC)c1/C=N/NC(=O)c1ccc(Br)cc1)OCO2	none
O=C(c1ccccc1)c1c[nH]c(C(=O)NNc2ccccc2)c1	none
COc1ccc(-n2cc(-c3ccccc3)[nH]c2=S)cc1	KCC2 mod 18 (no result: ROMK primary)
Cc1ccccc1N(CC(=O)N/N=C/c1cc(C)n(-c2ccccc2C)c1C)S(C)(=O)=O	ROMK primary 8.5
COc1ccc(-c2nc(C)ncc2N=Nc2ccccc2)cc1	WT yeast gro inh 98.5 (no result: ROMK primary, KCC2 mod)
O=c1cnnc(N/N=C/c2c[nH]c3ccccc23)[nH]1	NCF1 inh 99
COC(=O)c1cn(NC(=O)/C=C/c2ccc(OC)c(OC)c2)c(=O)c2ccccc12	none (no result: ROMK primary)
Cc1nc(N(C)C)c2sc(=S)n(Cc3ccccc3)c2n1	none
Cc1cc(Br)ccc1NCc1ccccn1	14-3-3 Bad inh 76 (no result: ROMK primary)
O=C(Nc1ccc(Cl)c(Cl)c1)c1cccc(S(=O)(=O)NCc2cccnc2)c1	WT yeast gro inh 76.4 (no result: ROMK primary)
COc1ccc2c(CCNC(=O)c3ccc([N+](=O)[O-])cc3)c[nH]c2c1	none
Cc1ccc([N+](=O)[O-])cc1NC(=O)C(Sc1ccccc1)c1ccccc1 (stereo unspecified)	none
CS(=O)(=O)c1nc2c(cc1C#N)CCCC2	none
O=c1cc(-c2ccc([N+](=O)[O-])cc2)nc2cc(-c3ccc(Cl)cc3)[nH]n12	14-3-3 Bad inh 89[fluorescence artefact?] (no result: ROMK primary)
O=[N+]([O-])c1ccc2c(c1)N([O-])C1(CCCCC1)[N+]2=O	none (no result: WT yeast gro inh)
CC(C)(C)NC(=O)c1ccc(NC(=O)CSc2ccccc2)cc1	none
CCN1C(=O)C(CC(=O)Nc2ccc(F)cc2)N(Cc2ccco2)C1=S (stereo unspecified)	none
CCCOP(=O)(c1ccc(N(C)C)cc1)C(Nc1ccccc1)c1ccc(C)cc1 (stereo unspecified)	none (no result: WT yeast gro inh, ROMK primary)
CC(C)NC(=O)c1onc(CSc2ccc(Cl)cc2)c1C(=O)O	none (no result: ROMK primary)
CCN(CC)CCN(C)Cc1ccc(Br)cc1	14-3-3 Bad inh 76.5
COc1ccc(-c2cn(-c3ccc(C)cc3C)c(=O)[nH]2)cc1OC	none
COc1ccc(Oc2c(Cl)cnn(-c3ccc(C)cc3)c2=O)cc1	none (no result: ROMK primary, KCC2 mod)
COc1ccc(-c2cc(C(F)(F)F)c(C#N)c(SCC(=O)Nc3ccc(C)cc3)n2)cc1	none
CCOc1ccc(NC(c2ccccn2)c2oc(CO)cc(=O)c2O)cc1 (stereo unspecified)	NCF1 inh 48
Cc1cc(-c2n[nH]c(=S)n2Cc2ccccc2)cs1	NCF1 inh 41.0 (no result: ROMK primary)
Cc1cc(C)c2nc(N3CCC(C(=O)NCCCN4CC(C)CC(C)C4)CC3)sc2c1 (stereo unspecified)	WT yeast gro inh 69.0, ROMK primary -2.54
O=C(CCn1nc(-c2ccc(Cl)cc2)ccc1=O)N1CCN(c2ccccn2)CC1	none
Cc1ccc(-c2nnc3sc(C4COc5ccccc5O4)nn23)cc1 (stereo unspecified)	WT yeast gro inh 75 (no result: ROMK primary)
O=C(CC1SC(=NCCc2ccccc2)N(/N=C/c2cccs2)C1=O)Nc1ccc(Cl)cc1 (stereo unspecified)	none (no result: ROMK primary)
C=CCn1c(O)c(C2=c3ccccc3=NC2=O)sc1=Nc1ccc(O)cc1	WT yeast gro inh 94 (no result: ROMK primary, RBBP9 inh)
O=C(CN1CCN(c2ccccn2)CC1)N1c2ccccc2Sc2ccc(C(F)(F)F)cc21	WT yeast gro inh 66 (no result: ROMK primary)
CC1(C)CC(=O)C2=C(C1)OC(N)=C(C#N)C2C#Cc1ccccc1 (stereo unspecified)	none (no result: KCC2 mod)
CCOC(=O)c1cc(C#N)c(Nc2ccc(C)cc2)nc1C(F)(F)F	none (no result: WT yeast gro inh)

Source: PubChem BioAssay
